Assay results: ChEMBL document CHEMBL1828628, “Discovery of a tetrahydroisoquinoline-based hydroxamic acid derivative (ZYJ-34c) as histone deacetylase inhibitor with potent oral antitumor activities” (J Med Chem, 2011)
Activity calls are given as the source filed them. The rule behind the calls is not given here.

Assays:
Mus musculus [1] = assay: Toxicity in mouse H22 cells xenografted Kunming mouse assessed as change in body weight at 90 mg/kg, po qd for 19 days; type: organism-based; parameters: dose 90 mg/kg, route oral; conditions: in vivo, 456 h
Mus musculus [2] = assay: Toxicity in mouse H22 cells xenografted Kunming mouse assessed as signs of organ toxicity at 90 mg/kg, po qd for 19 days; type: organism-based; parameters: dose 90 mg/kg, route oral; conditions: in vivo, 456 h
MDA-MB-231 [3] = assay: Antitumor activity against human MDA-MB-231 cells xenografted in BALB/c nu mouse assessed as tumor growth inhibition at 90 mg/kg, ip qd for 19 days relative to control; type: functional; conditions: route intraperitoneal; for inhibition in vivo at 90 mg/kg: Mus musculus, MDA-MB-231, ip, 456 h, read-out: TGI
H22 = assay: Antitumor activity against mouse H22 cells xenografted in Kunming mouse assessed as reduction of pulmonary metastatic nodes in lungs at 90 mg/kg, po qd for 14 days; type: functional, organism-based; parameters: dose 90 mg/kg
[4] = target: 72 kDa type IV collagenase (Homo sapiens) (UniProt P08253); assay: Inhibition of MMP2
[5] = target: Aminopeptidase N (Homo sapiens) (UniProt P15144); assay: Inhibition of aminopeptidase N
Mus musculus [6] = assay: Toxicity in human MDA-MB-231 cells xenografted BALB/c nu mouse assessed as change in body weight at 90 mg/kg, ip qd for 19 days; type: organism-based; parameters: dose 90 mg/kg, route intraperitoneal; conditions: in vivo, 456 h
Summary of the method: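 Female BALB/c-nu mice, 5–6 weeks old, bearing subcutaneous right-flank xenografts. Mice were randomized 6 per group at about 100 mm3 tumor size. Dosing was oral or intraperitoneal for 19 days; controls received an equal volume of PBS containing DMSO. Body weight was monitored regularly during treatment, and tumors were measured by caliper every three days.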

MDA-MB-231 [7] = assay: Cell cycle arrest in human MDA-MB-231 cells assessed as accumulation at G2 phase at 5 uM after 48 hrs using propidium iodide staining by flow cytometric analysis; type: functional, cell-based
Summary of the method: (§1)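 MDA-MB-231 cells were seeded at 4 × 10^5 per well and incubated overnight, then treated for 48 h. Cells were fixed overnight in 70% ethanol phosphate buffer and washed twice with PBS. They were treated with DNase-free RNase A (1 mg/mL) for 30 min, then stained with propidium iodide for 30 min in the dark at room temperature. DNA content was read by FACScan flow cytometry.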

MDA-MB-231 [8] = assay: Cell cycle arrest in human MDA-MB-231 cells assessed as accumulation at G1 phase at 1 uM after 48 hrs using propidium iodide staining by flow cytometric analysis; type: functional, cell-based; summary of the method: as §1

Aminopeptidase N (Homo sapiens), sequence (P15144 whole entry): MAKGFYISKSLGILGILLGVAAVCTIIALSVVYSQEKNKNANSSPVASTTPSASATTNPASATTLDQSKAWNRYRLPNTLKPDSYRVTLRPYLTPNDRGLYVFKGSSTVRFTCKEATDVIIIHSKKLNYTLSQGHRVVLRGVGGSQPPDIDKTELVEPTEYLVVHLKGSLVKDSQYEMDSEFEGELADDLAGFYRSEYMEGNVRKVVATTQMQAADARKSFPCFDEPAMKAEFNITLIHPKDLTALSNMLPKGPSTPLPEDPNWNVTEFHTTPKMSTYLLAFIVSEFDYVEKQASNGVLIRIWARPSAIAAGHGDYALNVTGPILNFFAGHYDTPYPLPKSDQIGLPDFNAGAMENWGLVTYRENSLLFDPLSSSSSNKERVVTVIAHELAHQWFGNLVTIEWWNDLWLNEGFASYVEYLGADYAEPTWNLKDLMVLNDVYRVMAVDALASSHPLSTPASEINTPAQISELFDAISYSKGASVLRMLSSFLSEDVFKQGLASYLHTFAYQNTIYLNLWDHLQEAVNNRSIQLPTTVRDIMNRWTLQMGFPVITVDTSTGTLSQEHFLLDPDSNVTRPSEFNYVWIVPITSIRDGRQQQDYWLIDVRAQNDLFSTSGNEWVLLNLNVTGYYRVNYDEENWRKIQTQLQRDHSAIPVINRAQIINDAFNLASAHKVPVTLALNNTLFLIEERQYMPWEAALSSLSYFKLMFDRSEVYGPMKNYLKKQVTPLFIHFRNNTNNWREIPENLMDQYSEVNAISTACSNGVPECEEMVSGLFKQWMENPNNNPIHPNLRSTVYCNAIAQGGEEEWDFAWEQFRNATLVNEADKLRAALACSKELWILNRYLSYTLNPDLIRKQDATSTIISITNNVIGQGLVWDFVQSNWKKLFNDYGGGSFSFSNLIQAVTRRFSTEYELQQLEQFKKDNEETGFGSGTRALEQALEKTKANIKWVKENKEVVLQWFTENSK
72 kDa type IV collagenase (Homo sapiens), sequence (P08253 110-660 limits assumed): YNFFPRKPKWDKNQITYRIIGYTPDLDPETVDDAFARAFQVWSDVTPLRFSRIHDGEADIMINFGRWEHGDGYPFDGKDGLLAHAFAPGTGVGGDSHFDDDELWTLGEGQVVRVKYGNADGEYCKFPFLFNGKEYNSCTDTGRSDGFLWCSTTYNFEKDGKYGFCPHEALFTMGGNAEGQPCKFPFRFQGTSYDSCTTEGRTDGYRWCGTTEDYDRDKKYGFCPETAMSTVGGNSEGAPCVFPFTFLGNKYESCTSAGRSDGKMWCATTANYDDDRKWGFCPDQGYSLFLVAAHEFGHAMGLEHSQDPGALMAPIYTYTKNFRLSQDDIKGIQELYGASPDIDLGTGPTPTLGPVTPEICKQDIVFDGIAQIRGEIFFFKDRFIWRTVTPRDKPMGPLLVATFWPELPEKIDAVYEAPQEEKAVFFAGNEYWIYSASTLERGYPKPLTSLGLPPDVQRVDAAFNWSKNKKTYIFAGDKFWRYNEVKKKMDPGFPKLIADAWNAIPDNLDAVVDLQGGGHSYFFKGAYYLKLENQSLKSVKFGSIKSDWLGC

Row | SMILES | Activity (Mus musculus [1]) | Activity (Mus musculus [2]) | inhibition in vivo at 90 mg/kg (MDA-MB-231 [3]) [%] | T/C (MDA-MB-231 [3]) [%] | Activity (H22) | inhibition [4] | inhibition [5] | Activity (Mus musculus [6]) | Activity (MDA-MB-231 [7]) | Activity (MDA-MB-231 [8])
1 | CC[C@H](C)[C@@H](CN1Cc2cc(OCC(=O)NO)ccc2C[C@H]1C(=O)Nc1ccc(OC)cc1)NC(=O)CC(C)(C)C | Non-toxic | Non-toxic | -9 | 87 | Active | inactive | Active | Non-toxic |  | 
2 | CC[C@H](C)[C@H](NC(=O)OC(C)(C)C)C(=O)N1Cc2cc(OCC(=O)NO)ccc2C[C@H]1C(=O)Nc1ccc(OC)cc1 | Non-toxic | Non-toxic | 40 | 63 | Active | inactive | Active | Non-toxic |  | 
3 | O=C(CCCCCCC(=O)Nc1ccccc1)NO |  |  |  |  | inactive | inactive |  |  | Active | Active
4 | CC[C@H](C)[C@@H](CN1Cc2cc(OCC(=O)NO)ccc2C[C@H]1C(=O)Nc1ccc(OC)cc1)NC(=O)OC(C)(C)C | Non-toxic | Non-toxic | 55 | 47 | Active | inactive | Active | Non-toxic |  | 
